Results: ChEMBL document CHEMBL2040729, “Lead optimization of 17β-HSD1 inhibitors of the (hydroxyphenyl)naphthol sulfonamide type for the treatment of endometriosis” (J Med Chem, 2012)
pIC50: −log10 of the molar value. The source made the active and inactive calls. No cut-off for these calls is given here.

Legend:
[1] = target: T1, 17-beta-hydroxysteroid dehydrogenase type 2 (Homo sapiens, UniProt P37059); assay: Inhibition of human placenta microsomal 17betaHSD2 using [3H]E2 as substrate after 20 mins by radioflow detection assay
T1 sequence (P37059 whole entry): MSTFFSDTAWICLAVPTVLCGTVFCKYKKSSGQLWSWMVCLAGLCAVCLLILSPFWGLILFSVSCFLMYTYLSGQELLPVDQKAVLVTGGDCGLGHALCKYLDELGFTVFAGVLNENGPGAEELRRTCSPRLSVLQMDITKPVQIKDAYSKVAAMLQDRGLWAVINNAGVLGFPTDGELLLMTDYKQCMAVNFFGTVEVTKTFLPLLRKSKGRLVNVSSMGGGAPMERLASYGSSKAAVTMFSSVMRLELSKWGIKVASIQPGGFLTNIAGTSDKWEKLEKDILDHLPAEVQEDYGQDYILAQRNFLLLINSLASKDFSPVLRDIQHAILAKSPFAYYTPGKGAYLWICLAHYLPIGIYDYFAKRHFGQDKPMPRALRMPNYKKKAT
Outline: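 Microsomal (pellet) fraction of fresh human placenta incubated with NAD+ 1500 μM, compound, and unlabeled + [3H]-E2 (500 nM final) for 20 min at 37 °C. Stopped with 1 mM HgCl2, ether-extracted. Steroids separated by HPLC with radioflow detection, conversion computed. Mean of three determinations.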

[2] = target: Estrogen receptor beta (Homo sapiens) (UniProt Q92731); assay: Relative binding affinity to human recombinant ERbeta receptor using [3H]E2 as substrate after 1 hr by liquid scintillation counting relative to E2
Outline: (§1)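 Recombinant human ERα or ERβ (0.25 pmol) incubated 1 h at rt with [3H]-E2 (10 nM) and compound in DMSO (5% final). Nonspecific binding defined with diethylstilbestrol 10 μM. Bound complex captured on hydroxyapatite, washed, resuspended in ethanol, counted by liquid scintillation. Concentrations displacing 50% of bound label compared with E2, which is set at 100%.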

[3] = target: T2, 17-beta-hydroxysteroid dehydrogenase type 1 (Mus musculus) (UniProt P51656); assay: Inhibition of mouse liver cytosolic 17betaHSD1 using [3H]E1 as substrate
T2 sequence (whole entry): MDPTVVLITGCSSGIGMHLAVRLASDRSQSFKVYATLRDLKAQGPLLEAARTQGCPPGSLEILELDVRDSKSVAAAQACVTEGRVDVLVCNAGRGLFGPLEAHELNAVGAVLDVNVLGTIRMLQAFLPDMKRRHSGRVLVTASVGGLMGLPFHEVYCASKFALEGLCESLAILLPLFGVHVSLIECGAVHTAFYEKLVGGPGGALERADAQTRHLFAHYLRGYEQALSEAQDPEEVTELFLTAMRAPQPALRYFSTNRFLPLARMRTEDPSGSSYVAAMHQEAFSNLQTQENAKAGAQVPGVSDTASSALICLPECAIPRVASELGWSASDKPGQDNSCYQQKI

[4] = target: T3, Estradiol 17-beta-dehydrogenase 2 (Mus musculus) (UniProt P51658); assay: Inhibition of mouse liver microsomal 17betaHSD2 using [3H]E2 as substrate
T3 sequence (whole entry): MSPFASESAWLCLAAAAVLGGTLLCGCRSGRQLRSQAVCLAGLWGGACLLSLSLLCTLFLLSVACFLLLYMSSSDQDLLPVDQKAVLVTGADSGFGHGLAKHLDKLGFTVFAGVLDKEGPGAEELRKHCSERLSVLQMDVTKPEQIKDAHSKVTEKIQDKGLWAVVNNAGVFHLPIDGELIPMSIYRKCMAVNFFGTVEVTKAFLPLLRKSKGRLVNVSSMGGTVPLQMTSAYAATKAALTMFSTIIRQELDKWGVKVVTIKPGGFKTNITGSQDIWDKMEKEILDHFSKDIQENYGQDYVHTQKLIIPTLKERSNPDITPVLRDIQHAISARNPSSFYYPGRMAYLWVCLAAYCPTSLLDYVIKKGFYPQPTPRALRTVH

[5] = target: T4, 17-beta-hydroxysteroid dehydrogenase type 1 (Homo sapiens, UniProt P14061); assay: Inhibition of human placenta cytosolic 17betaHSD1 using [3H]E1 as substrate after 10 mins by radioflow detection assay
T4 sequence (P14061 whole entry): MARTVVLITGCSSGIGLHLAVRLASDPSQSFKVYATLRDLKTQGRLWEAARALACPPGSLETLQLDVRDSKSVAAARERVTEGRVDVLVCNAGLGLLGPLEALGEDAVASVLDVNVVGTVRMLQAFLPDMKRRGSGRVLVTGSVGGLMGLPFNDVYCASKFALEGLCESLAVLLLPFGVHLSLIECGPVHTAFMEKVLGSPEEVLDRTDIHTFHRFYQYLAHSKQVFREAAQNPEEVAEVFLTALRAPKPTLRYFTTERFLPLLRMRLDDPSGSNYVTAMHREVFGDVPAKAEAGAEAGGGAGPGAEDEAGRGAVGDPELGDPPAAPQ
Outline: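 Cytosolic 17β-HSD1 from fresh human placenta, obtained by ammonium sulfate precipitation. Incubated at 37 °C in 50 mM phosphate buffer with 20% glycerol and EDTA, with NADH 500 μM and compound (DMSO 1% final). Started with unlabeled + [3H]-E1 (500 nM final), stopped after 10 min with HgCl2, ether-extracted. E1/E2 quantified by radioflow HPLC as % conversion. At least three independent experiments.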

[6] = target: T4, 17-beta-hydroxysteroid dehydrogenase type 1; assay: Inhibition of 17betaHSD1 in human T47D cells using [3H]E1 as substrate incubated for 30 mins prior to substrate addition measured after 30 mins by radioflow detection assay; format: cell-based
Outline: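 T47D cells kept in RPMI 1640 with 10% FCS, glutamine, insulin-zinc, pyruvate, antibiotics. Seeded at 5 × 10^5 cells/well in DMEM with FCS, switched to serum-free DMEM after 24 h. Compound added in DMSO (1% final), 30 min preincubation at 37 °C, 5% CO2. Then unlabeled + [3H]-E1 (50 nM final) for 30 min. Steroids extracted into diethylether. Mean of three determinations.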

Callithrix jacchus [7] = species: Callithrix jacchus; assay: Inhibition of mormoset placenta cytosolic 17betaHSD1 using [3H]E1 as substrate at 50 nM after 10 mins by radioflow detection assay
Callithrix jacchus [8] = species: Callithrix jacchus; assay: Inhibition of mormoset placenta microsomal 17betaHSD2 using [3H]E2 as substrate at 50 nM after 20 mins by radioflow detection assay
[9] = target: T5, Estrogen receptor (Homo sapiens) (UniProt P03372); assay: Relative binding affinity to human recombinant ERalpha receptor using [3H]E2 as substrate after 1 hr by liquid scintillation counting relative to E2; outline: as §1
T5 sequence (whole entry): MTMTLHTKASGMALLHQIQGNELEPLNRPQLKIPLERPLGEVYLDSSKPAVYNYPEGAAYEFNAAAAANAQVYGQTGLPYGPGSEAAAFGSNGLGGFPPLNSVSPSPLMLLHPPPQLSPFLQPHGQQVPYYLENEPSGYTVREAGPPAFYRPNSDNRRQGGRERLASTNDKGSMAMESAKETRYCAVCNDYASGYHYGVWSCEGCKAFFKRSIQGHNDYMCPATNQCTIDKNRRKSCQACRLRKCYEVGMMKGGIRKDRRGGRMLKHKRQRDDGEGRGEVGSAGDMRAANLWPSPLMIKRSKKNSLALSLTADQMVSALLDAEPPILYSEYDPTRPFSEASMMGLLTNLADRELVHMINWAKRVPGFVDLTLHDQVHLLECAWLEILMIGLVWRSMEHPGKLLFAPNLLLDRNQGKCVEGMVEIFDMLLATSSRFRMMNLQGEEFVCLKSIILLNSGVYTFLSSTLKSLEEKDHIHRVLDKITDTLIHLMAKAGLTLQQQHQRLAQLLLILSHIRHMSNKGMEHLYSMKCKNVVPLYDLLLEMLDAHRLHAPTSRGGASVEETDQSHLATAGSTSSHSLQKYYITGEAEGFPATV

[10] = target: T6, 17-beta-hydroxysteroid dehydrogenase type 1 (Homo sapiens) (UniProt P14061); assay: Inhibition of human placenta cytosolic 17betaHSD1 using [3H]E1 as substrate at 10 nM after 10 mins by radioflow detection assay
T6 sequence (whole entry): T4 sequence (P14061 whole entry)

Chain of Estrogen receptor beta (Homo sapiens) (Q92731 whole entry): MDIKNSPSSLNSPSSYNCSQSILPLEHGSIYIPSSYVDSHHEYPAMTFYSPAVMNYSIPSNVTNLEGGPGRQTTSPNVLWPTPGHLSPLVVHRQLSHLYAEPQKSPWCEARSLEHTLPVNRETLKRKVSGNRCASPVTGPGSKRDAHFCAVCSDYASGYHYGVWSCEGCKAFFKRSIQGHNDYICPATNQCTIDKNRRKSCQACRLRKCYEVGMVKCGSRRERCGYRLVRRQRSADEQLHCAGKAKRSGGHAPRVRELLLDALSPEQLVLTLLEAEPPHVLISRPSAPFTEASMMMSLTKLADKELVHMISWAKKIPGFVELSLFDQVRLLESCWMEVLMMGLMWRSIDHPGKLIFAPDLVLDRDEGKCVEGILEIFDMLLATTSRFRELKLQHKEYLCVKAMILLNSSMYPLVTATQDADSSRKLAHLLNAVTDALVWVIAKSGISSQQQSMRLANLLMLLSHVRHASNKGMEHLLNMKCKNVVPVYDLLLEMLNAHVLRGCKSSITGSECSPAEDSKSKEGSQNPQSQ

Row | pIC50 [1] | RBA [2] [%] | inhibition [3] | inhibition [4] | pIC50 [5] | pIC50 [6] | inhibition (Callithrix jacchus [7]) [%] | inhibition (Callithrix jacchus [8]) [%] | RBA [9] [%] | inhibition [10] [%] | Structure (SMILES)
1 | 6.00 | < 0.1 | inactive | Active | 7.85 | 6.15 | 20 | < 10 | < 0.1 | – | O=S(=O)(Nc1cccc(-c2c(O)ccc3cc(-c4cccc(O)c4)ccc23)c1)c1cccc(O)c1
2 | 5.92 | < 0.1 | inactive | Active | 7.49 | 6.61 | 17 | 32 | < 0.1 | > 30 | O=S(=O)(CC(F)(F)F)Nc1cccc(-c2c(O)ccc3cc(-c4cccc(O)c4)ccc23)c1
3 | 6.39 | < 0.1 | inactive | Active | 7.82 | 6.71 | 19 | < 10 | < 0.1 | > 30 | O=S(=O)(Nc1cccc(-c2c(O)ccc3cc(-c4cccc(O)c4)ccc23)c1)c1ccccc1
4 | 6.36 | < 0.1 | inactive | Active | 7.85 | 6.80 | 43 | 35 | < 0.1 | > 30 | N#Cc1ccccc1S(=O)(=O)Nc1cccc(-c2c(O)ccc3cc(-c4cccc(O)c4)ccc23)c1
